Test results published in ChEMBL document CHEMBL1125448, “(Aminoalkoxy)chromones. Selective sigma receptor ligands” (J Med Chem, 1992).

target: T1, D(2) dopamine receptor (Rattus norvegicus, UniProt P61169); test: Affinity towards dopamine receptor D2 site was determined by competition studies using [3H]sulpiride in rat striatum.; format: tissue-based
How it was run: (§1)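 Competition binding values reported as mean ± SEM of triplicate determinations, with some entries from N = 3, 4, 6 or 7 determinations.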

T1 sequence (P61169 whole entry): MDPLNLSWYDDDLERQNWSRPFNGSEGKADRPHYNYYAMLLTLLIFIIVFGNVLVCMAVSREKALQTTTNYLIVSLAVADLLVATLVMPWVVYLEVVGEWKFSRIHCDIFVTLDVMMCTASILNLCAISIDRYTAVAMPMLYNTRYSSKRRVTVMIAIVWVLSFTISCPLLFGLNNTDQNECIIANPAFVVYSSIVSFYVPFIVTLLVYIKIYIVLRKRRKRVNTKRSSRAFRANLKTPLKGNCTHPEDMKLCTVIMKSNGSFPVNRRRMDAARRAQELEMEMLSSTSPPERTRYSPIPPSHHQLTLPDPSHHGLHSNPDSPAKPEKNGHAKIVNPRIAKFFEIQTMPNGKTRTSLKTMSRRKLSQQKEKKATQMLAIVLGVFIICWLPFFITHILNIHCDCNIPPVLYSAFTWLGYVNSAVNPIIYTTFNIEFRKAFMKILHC

Structure (SMILES)	Ki
O=c1cc(-c2ccccc2)oc2ccc(OCCCCCCN3CCC(O)(c4ccc(Cl)cc4)CC3)cc12	0.99 µM
O=c1cc(-c2ccncc2)oc2ccc(OCCCCCCN3CCC(O)CC3)cc12	6.9 µM
NCCCCCCOc1ccc2oc(-c3ccccc3)cc(=O)c2c1	8.2 µM
O=c1cc(-c2cccs2)oc2ccc(OCCCCCCN3CCC(O)CC3)cc12	4 µM
O=c1cc(C2CCCCC2)oc2ccc(OCCCCCN3CCC(O)CC3)cc12	12 µM
O=c1cc(-c2ccccc2)oc2ccc(OCCCCCCN3CCN(c4ccccn4)CC3)cc12	3 µM
CCN(CC)CCCCCCOc1ccc2oc(-c3ccccc3)cc(=O)c2c1	3.6 µM
O=c1cc(-c2cccc(F)c2)oc2ccc(OCCCCCCN3CCC(O)CC3)cc12	11 µM
O=c1cc(-c2ccc(F)cc2)oc2ccc(OCCCCCCN3CCC(O)CC3)cc12	3.8 µM
CN(CCCCCCOc1ccc2oc(-c3ccccc3)cc(=O)c2c1)Cc1ccccc1	1.8 µM
Cc1c(-c2ccccc2)oc2ccc(OCCCCCCN3CCC(O)CC3)cc2c1=O	2.7 µM
O=C1NCN(c2ccccc2)C12CCN(CCCCCCOc1ccc3oc(-c4ccccc4)cc(=O)c3c1)CC2	0.18 µM
O=c1cc(-c2ccc(Cl)cc2)oc2ccc(OCCCCCCN3CCC(O)CC3)cc12	11 µM
O=c1cc(-c2cccnc2)oc2ccc(OCCCCCCN3CCC(O)CC3)cc12	3.8 µM
COc1cccc(-c2cc(=O)c3cc(OCCCCCCN4CCC(O)CC4)ccc3o2)c1	9.5 µM
O=c1cc(-c2ccccc2)oc2cccc(OCCCCN3CCC(O)CC3)c12	9.5 µM
O=c1cc(C2CCC2)oc2ccc(OCCCCCCN3CCC(O)CC3)cc12	14 µM
O=c1cc(-c2ccccc2)oc2cccc(OCCCCCN3CCC(O)CC3)c12	5.1 µM
O=c1cc(-c2ccccc2)oc2ccc(OCCCCCCN3CCCCCC3)cc12	2.3 µM
O=c1cc(-c2ccccc2)oc2cccc(OCCCCCCN3CCC(O)CC3)c12	6.1 µM
Cc1c(-c2ccccc2)oc2ccc(OCCC/C=C/CN3CCC(O)CC3)cc2c1=O	2.7 µM

The remaining lines, values ahead:

Ki	Structure (SMILES)
3.7 µM	COc1ccc(-c2cc(=O)c3cc(OCCCCCCN4CCC(O)CC4)ccc3o2)cc1
0.22 µM	O=c1cc(-c2ccccc2)oc2ccc(OCCCCCCN3CCC(n4c(O)nc5ccccc54)CC3)cc12
4.1 µM	O=c1cc(-c2ccccc2Cl)oc2ccc(OCCCCCCN3CCC(O)CC3)cc12
8.3 µM	O=c1cc(-c2ccccc2)oc2ccc(OCCCCCCN3CCN(CCO)CC3)cc12
21 µM	O=c1cc(C2CCCC2)oc2ccc(OCCCCCCN3CCC(O)CC3)cc12
6.2 µM	COc1cccc(-c2cc(=O)c3cc(OCCCCCN4CCC(O)CC4)ccc3o2)c1
4.2 µM	COc1ccc(-c2cc(=O)c3cc(OCCCCCN4CCC(O)CC4)ccc3o2)cc1
18 µM	O=c1cc(-c2ccccc2)oc2ccc(OCCCCCCN3CCOCC3)cc12
6.4 µM	O=c1cc(-c2cccc(Cl)c2)oc2ccc(OCCCCCCN3CCC(O)CC3)cc12
1.3 µM	O=c1cc(-c2ccccc2)oc2ccc(OCCCCCCN3CCN(c4ccc(Cl)cc4)CC3)cc12
8.4 µM	O=c1cc(-c2ccccc2)oc2cccc(OCCCN3CCC(O)CC3)c12
2.8 µM	CCOC(=O)C1CCN(CCCCCCOc2ccc3oc(-c4ccccc4)cc(=O)c3c2)CC1
0.7 µM	CCOC(=O)C1CCCN(CCCCCCOc2ccc3oc(-c4ccccc4)cc(=O)c3c2)C1 (stereo not given)
4.5 µM	CN(CCO)CCCCCCOc1ccc2oc(-c3ccccc3)cc(=O)c2c1
3.6 µM	CN(C)CCCOc1ccc2oc(-c3ccccc3)cc(=O)c2c1
1.3 µM	O=c1cc(-c2ccccc2)oc2ccc(OCCCCCCN3CC=C(c4ccc(Cl)cc4)CC3)cc12

target: T1, D(2) dopamine receptor; test: Affinity towards dopamine D2 site was determined by competition studies using [3H]sulpiride in rat striatum.; format: tissue-based; how it was run: as §1

Ki	Structure (SMILES)
4.5 µM	O=c1cc(-c2ccccc2)oc2ccc(OCCCCCCN3CCCCC3)cc12

target: T1, D(2) dopamine receptor; test: Affinity towards dopamine receptor D2 was determined by competition studies using [3H]sulpiride in rat striatum.; format: tissue-based; how it was run: as §1

Structure (SMILES)	Ki
CN(C)CCCCOc1ccc2oc(-c3ccccc3)cc(=O)c2c1	4.2 µM
O=c1cc(C2CCCC2)oc2ccc(OCCCCCCN3CCCCC3)cc12	3.2 µM
O=c1cc(-c2ccccc2)oc2cc(OCCCCN3CCC(O)CC3)ccc12	1 µM
CC1CCN(CCCCCCOc2ccc3oc(-c4ccccc4)cc(=O)c3c2)CC1	0.57 µM
O=c1cc(-c2ccncc2)oc2ccc(OCCCCCCN3CCCCC3)cc12	1.8 µM
O=c1cc(-c2ccccc2)oc2c(OCCCCCCN3CCC(O)CC3)cccc12	0.94 µM
O=c1cc(-c2ccccc2)oc2cc(OCCCCCCCCN3CCC(O)CC3)ccc12	2.8 µM
CN(C)CCCCCCCCCOc1ccc2oc(-c3ccccc3)cc(=O)c2c1	2.2 µM
CN(C)CCOc1ccc2c(=O)cc(-c3ccccc3)oc2c1	13 µM
COc1c(-c2ccccc2)oc2ccc(OCCCCCCN3CCC(O)CC3)cc2c1=O	2.6 µM
O=c1cc(-c2ccccc2)oc2ccc(OCCCCCN3CCC(O)CC3)cc12	5.1 µM
O=c1cc(-c2ccccc2)oc2cccc(OCCCCCCCN3CCC(O)CC3)c12	2.4 µM
O=c1cc(-c2ccccc2)oc2ccc(OCCCCCCN3CCC(O)CC3)cc12	3.7 µM
O=c1cc(-c2ccccc2)oc2ccc(OCCCCCCCCN3CCC(O)CC3)cc12	8.9 µM
O=c1cc(-c2ccccc2)oc2cc(OCCCCCCN3CCC(O)CC3)ccc12	6 µM
Cc1c(C2CCCCC2)oc2ccc(OCCCCCCN3CCC(O)CC3)cc2c1=O	4.7 µM
O=c1cc(-c2ccccc2)oc2ccc(OCCCCCCN3CCCC(O)C3)cc12 (stereo not given)	5.5 µM
O=c1cc(-c2ccccc2)oc2ccc(OCCCCCCN3CCCC3)cc12	2.3 µM
O=c1cc(C2CCCCC2)oc2ccc(OCCCCCCN3CCCCC3)cc12	7.7 µM
CN(C)CCOc1ccc2oc(-c3ccccc3)cc(=O)c2c1	4.5 µM

Further lines, results first:

Ki	Structure (SMILES)
2.8 µM	CN(C)CCCCCCCCOc1ccc2oc(-c3ccccc3)cc(=O)c2c1
14 µM	O=c1cc(C2CCCCC2)oc2ccc(OCCCCCCN3CCOCC3)cc12
1.4 µM	O=c1cc(-c2cccs2)oc2ccc(OCCCCCCN3CCCCC3)cc12
2.7 µM	CN(C)CCCCCCCCCCOc1ccc2oc(-c3ccccc3)cc(=O)c2c1
2.2 µM	O=c1cc(-c2ccccc2Cl)oc2ccc(OCCCCCCN3CCCCC3)cc12
12 µM	CN(C)CCCCCCCOc1ccc2oc(-c3ccccc3)cc(=O)c2c1
5.5 µM	O=c1cc(C2CCC2)oc2ccc(OCCCCCCN3CCCCC3)cc12
6.8 µM	O=c1cc(-c2ccccc2)oc2ccc(OCCCCN3CCC(O)CC3)cc12
3.4 µM	O=c1cc(-c2ccccc2)oc2ccc(OCCCN3CCC(O)CC3)cc12
8.2 µM	CN(C)CCCCCOc1ccc2oc(-c3ccccc3)cc(=O)c2c1
4 µM	O=c1cc(-c2ccccc2)oc2cc(OCCCCCCCN3CCC(O)CC3)ccc12
2.3 µM	O=c1cc(-c2cccnc2)oc2ccc(OCCCCCCN3CCCCC3)cc12
13 µM	CC(C)Cc1cc(=O)c2cc(OCCCCCN3CCC(O)CC3)ccc2o1
1.3 µM	O=c1cc(-c2ccccc2)oc2ccc(OCCCCCCN3CCNCC3c3ncccn3)cc12 (stereo not given)
6.5 µM	O=c1cc(-c2ccccc2)oc2ccc(OCCCCCCCN3CCC(O)CC3)cc12
2.7 µM	O=c1cc(-c2ccccc2)oc2ccc(OCCCCCCN3CCC(CCO)CC3)cc12
5.9 µM	O=c1cc(-c2ccccc2)oc2cc(OCCCCCN3CCC(O)CC3)ccc12
